# A selection: hits, their analogues and other compounds. The true share with any hit is near 2%.
# SUMO1-SIM PPI: modulators of SUMO1 protein-protein interactions, primary screen, biochemical, uHTS. 360,000 tested, 0.33% active. AID 602429, 2012. Small ubiquitin-related modifier 1 (Homo sapiens), P63165. SUMO1 binding to a labelled peptide, TR-FRET, 1 h. inhibition, % at 20 µM; in the data active means inhibition above about 37%
# Target sequence (P63165 whole entry, looked up): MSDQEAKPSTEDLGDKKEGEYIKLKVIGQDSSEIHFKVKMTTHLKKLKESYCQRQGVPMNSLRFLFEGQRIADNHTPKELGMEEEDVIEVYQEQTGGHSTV
# LMPTP block: LMPTP phosphatase inhibitors, primary screen, biochemical, fluorescence intensity, uHTS; recombinant LMPTP-A, OMFP fluorogenic substrate; 360,000 tested, 0.22% active; Low molecular weight phosphotyrosine protein phosphatase (Homo sapiens), P24666; inhibition, % at 20 µM;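 active means compounds that cut the enzyme signal by at least half of the control window in the single-dose screen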;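 further: plate controls were DMSO wells with enzyme plus substrate for no effect and substrate without enzyme for full effect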
# Target sequence (P24666 whole entry, looked up): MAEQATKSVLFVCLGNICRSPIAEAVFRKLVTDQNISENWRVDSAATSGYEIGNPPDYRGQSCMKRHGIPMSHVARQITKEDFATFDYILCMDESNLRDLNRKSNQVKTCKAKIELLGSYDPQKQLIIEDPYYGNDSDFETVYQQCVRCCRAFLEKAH
#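 Buffer or medium: Bis-Tris pH 6.0, DTT, detergent; Assay system: LMPTP-A enzyme; Quantity: 0.625 nM enzyme; Detection: endpoint fluorescence intensity; Times: 50 min dark incubation at room temperature; Controls: substrate-only low control, DMSO enzyme-plus-substrate high control; Doses: single 20 µM dose; Read-out: percent inhibition versus substrate-only and uninhibited controls; Reagent: 400 µM OMFP.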
# Scp-1 inhibitor: Scp-1 phosphatase inhibitors, primary screen, biochemical, colorimetric, uHTS; Carboxy-terminal domain RNA polymerase II polypeptide A small phosphatase 1 (Homo …; Recombinant Scp1, phosphopeptide, malachite green phosphate absorbance; inhibition, % at 20 µM; 340,000 tested, 0.88% active; AID 493091, 2011;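 active means inhibition above about 50% at 20 µM, limit read from the data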;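 further: plate controls were DMSO wells with enzyme for no effect and wells lacking enzyme for full effect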
# Target sequence (Q9GZU7 76-261 limits assumed): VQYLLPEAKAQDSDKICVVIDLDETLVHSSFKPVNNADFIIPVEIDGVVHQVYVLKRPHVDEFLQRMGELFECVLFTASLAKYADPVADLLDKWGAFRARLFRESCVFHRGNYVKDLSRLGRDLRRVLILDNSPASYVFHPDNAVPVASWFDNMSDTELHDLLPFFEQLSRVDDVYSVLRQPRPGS
#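 System: SCP-1 catalytic domain; Reagent: Phospho 17-mer peptide substrate; Doses: one concentration, 20 µM, with 1.0% DMSO; Incubation: 45 min room-temperature reaction, 5 min colour, 30 min stabiliser; Signal: Phosphate-binding colour reagent, absorbance read at 630 nm.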
# DNMT1 inh: human DNMT1 methyltransferase inhibitors, primary screen, biochemical, molecular beacon, fluorescence, HinP1I cleavage, uHTS | 360,000 tested, 0.83% active | inhibition (reported as % activation of signal), % at 10 µM | DNA (cytosine-5)-methyltransferase 1 (Homo sapiens), P26358 | AID 588458, 2011
# CSN deneddyl inh: inhibitors of CSN-mediated cullin deneddylation, primary screen, biochemical, fluorescence polarization, uHTS; AID 651999, 2013; inhibition, % at 12.5 µM; Purified CSN, SCF-Nedd8-OG deneddylation; 360,000 tested, 0.38% active;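 active means pattern-corrected inhibition above about 35%, with an unprinted fluorescence ratio check between 0.5 and 1.5, limit read from the data, passing the limit was not always enough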;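 further: 0% = enzyme with substrate and 100% = substrate without enzyme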
#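 Assay system: HEK293T-derived human Csn5 enzyme; quantity: 0.24 nM enzyme; medium: Tris/NaCl/DTT buffer, pH 7.5; also added: substrate SCFSkp2-Nedd8OG, 10 nM; doses: 12.5 µM compound; schedule: 90 min reaction at room temperature; signal: FP; read-out: % inhibition of substrate cleavage by Csn5; benchmarks: substrate-only high control, full reaction low control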
# STEP inh: STEP phosphatase inhibitors, primary screen, biochemical, fluorescence intensity, uHTS | 360,000 tested, 0.25% active | recombinant STEP, OMFP fluorogenic substrate | inhibition, % at 20 µM | AID 588621, 2011;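 active means inhibition at 20 µM, scaled per plate between control wells, above about 37%, limit read from the data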;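 further: 0% = DMSO with enzyme and substrate and 100% = substrate only without enzyme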
#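 Measure: Control-normalized % inhibition with plate pattern correction | Test system: STEP phosphatase, cell-free reaction | Medium: pH 6.0 Bis-Tris with DTT and Tween 20 | Technique: Fluorescence, 480/540 nm | Times: Reaction 20 min, ambient temperature | Doses: Single compound dose of 20 µM, 1% DMSO final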
# CSN deneddyl val: Csn5 deneddylation inhibitors, confirmation, biochemical, fluorescence polarization, single concentration, SCF-Nedd8OG substrate; inhibition, % at 16.6 µM; 540 tested, 62% active; shares compounds with CSN deneddyl inh; Csn5 deneddylation of SCF-Nedd8OG, 90 min;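 further: 0% = DMSO with enzyme and 100% = no enzyme wells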
# MMP2 cntr CSN: MMP-2 protease inhibition counter-screen, confirmation, counter-screen for CSN deneddylation inhibitor project, biochemical, fluorescence, single concentration; shares compounds with CSN deneddyl inh; recombinant MMP-2, FRET substrate fluorescence, 60 min; inhibition, % at 16.6 µM; 540 tested, 33% active;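 active means corrected plate-normalized z-score of 5 or more, or -5 or less, or inhibition of 15% or more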;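 further: plate controls were DMSO wells with enzyme for no effect and buffer wells lacking MMP-2 for full effect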
# Thrombin cntr: counter-screen for CSN deneddylation inhibitors: bovine thrombin inhibition; bovine thrombin cleavage of Ub4-pepOG, fluorescence polarization; shares compounds with CSN deneddyl inh; 540 tested, 49% active; AID 720656; inhibition, % at 16.6 µM;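 active means inhibition at or above a set limit, with a fluorescence interference ratio between 0.5 and a set maximum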
# An asterisk follows results filed as active; nt = no result shown; + = active, no number; ! = not active in a repeat. Unless noted, no stated cut-off is given here; in the data, active means inhibition above about 50%; inactive means the rest.
SMILES,SUMO1-SIM PPI,LMPTP block,Scp-1 inhibitor,DNMT1 inh,CSN deneddyl inh,STEP inh,CSN deneddyl val,MMP2 cntr CSN,Thrombin cntr
CCCCCCC(=O)Nc1ccc(C(=O)N/N=C/c2cccnc2)cc1,-7,0,25,-2,-2,13,nt,nt,nt
CCOc1cc(/C=C2\SC(=S)N(Nc3ccccc3)C2=O)ccc1O,-29,4,-7,-12,37*,-3,75*,9,61*
CC(C)(C)[C@H](N)C(=O)N[C@H]1CCC2C3CC=C4C[C@@H](O)CC[C@]4(C)C3CC[C@@]21C (stereo partly drawn),41*,-2,0,-31,49*,1,-23,3,16*
COc1ccc(OC)c(C(=O)c2ccc(C(=O)Nc3ccc(NC(C)=O)cc3)cc2)c1,-3,1,-3,5,2,1,nt,nt,nt
CC[n+]1ccccc1/C=C/c1ccc(N(C)C)cc1,-55,5,8,1,38*,1,65*,-73*,46*
Cn1cc(Br)c(C(=O)Nc2ncc(Br)s2)n1,4,38,-8,7,11,2,nt,nt,nt
N#C/C(=C/c1ccc(O)c(O)c1)c1nc2ccccc2[nH]1,-37,5,1,20,124*,2,+,-1,55*
COc1cc(/C=C2\SC(=S)N(C(Cc3ccccc3)C(=O)O)C2=O)ccc1O (stereo not drawn),-38,0,-4,-4,36*,0,56*,6,68*
Cc1ccc(C)c(NC(=O)CS(=O)(=O)c2cccc3nsnc23)c1,-29,-1,1,0,0,-1,nt,nt,nt
Cc1cc(/C=N/NC(=O)C(O)(c2ccccc2)c2ccccc2)c(C)n1-c1cccc(C(=O)O)c1,27,2,27,54*,41*,3,59*,8,7
COc1ccc(CN2CCNC(=O)C2CC(=O)N(C)Cc2ccon2)c(F)c1 (stereo not drawn),-7,0,-4,-3,-4,-2,nt,nt,nt
Nc1[nH]c2cc([N+](=O)[O-])ccc2c1-c1ccccn1,-41,10,4,-21,64*,-1,49,-5,44*
CC(=O)NC(C(=O)N1CCC(c2nc3ccccc3s2)CC1)C(C)C (stereo not drawn),-2,0,10,-1,-1,3,nt,nt,nt
O=C(COC(=O)CCSc1ccc(Cl)cc1)NCc1ccco1,1,0,-2,2,-5,-1,nt,nt,nt
CCCN1C=CC(=CC=C(C#N)C#N)C=C1,-52,8,-7,4,83*,5,23,5,83*
COc1cc(/C=C2\SC(=S)N(Nc3ncc(C(F)(F)F)cc3Cl)C2=O)ccc1O,-5,7,-14,-29,67*,-5,78*,-14,61*
CN1CCC(N(C)C(=O)CCc2nc3ccccc3n2-c2ccccc2)CC1,3,-1,-3,0,8,0,nt,nt,nt
O=C1/C(=C/c2cccs2)CCC/C1=C\c1cccs1,-16,2,-9,10,43*,2,92*,-4,5
O=C1/C(=C/c2ccc(O)c(O)c2)SC(=S)N1Nc1ccccc1,-25,6,-13,-3,54*,1,47,18*,54*
Cn1c(O)c(/C=N/NC(=O)c2cc3ccccc3cc2O)c2ccccc21,-9,3,-11,-21,40*,-3,75*,1,45*
O=C(O)CN1C(=O)/C(=C\c2ccc(OC(=O)c3ccco3)cc2)SC1=S,-26,2,6,0,54*,15,82*,11,68*
O=C1NC(=Nc2ccc(O)cc2)S/C1=C\C=C\c1ccco1,4,5,-5,15,48*,1,92*,7,-10
COc1cc(NCCCCCCN)c2ncccc2c1OC,-12,29,-15,62*,86*,2,nt,-20,-41
CN(C)c1ccc(/C=C/c2cc[n+](C)cc2)cc1,-70,7,96*,-16,51*,2,55*,-34*,58*
CCS(=O)(=O)c1ccc(C=NNc2nc3ccccc3o2)cc1,-27,-2,-8,1,5,0,nt,nt,nt
SMILES,SUMO1-SIM PPI,LMPTP block,Scp-1 inhibitor,DNMT1 inh,CSN deneddyl inh,STEP inh,CSN deneddyl val,MMP2 cntr CSN,Thrombin cntr
O=C(C1=C(O)C(=O)N(c2ncccn2)C1c1ccc(Cl)cc1)c1ccco1 (stereo not drawn),6,1,-5,23,25,2,nt,nt,nt
CC(=NO)c1cc(Br)c2cccc3c2c1CC3,-4,1,nt,-3,3,-8,nt,nt,nt
CCc1ccc(C(O)c2ncc(-c3cccc(F)c3)[nH]2)cc1 (stereo not drawn),2,2,nt,-2,5,0,nt,nt,nt
Cc1ccc(S(=O)(=O)Nc2cccc(C(=O)NCc3ccccn3)c2)cc1F,-5,1,-8,1,0,1,nt,nt,nt
COc1cc(C(=S)N2CCCC2)ccc1O,14,-1,-6,-2,5,0,nt,nt,nt
Cc1ccc(/C=C2/Sc3ccc(C(=O)N4CCN(c5ccccn5)CC4)cc3NC2=O)cc1,-5,7,6,-5,14,0,nt,nt,nt
Cc1ccc(/C=N/n2c(-c3cccnc3)n[nH]c2=S)s1,-4,0,6,2,-11,0,nt,nt,nt
CCOC(=O)/C(=C/C1=CC(=C/N(C)C)/C(=O)O1)C(C)=O,-40,1,4,8,93*,1,121*,-23,82*
